{"source": "ChEMBL document CHEMBL5724801", "about": "“EUbOPEN Chemogenomics Library - Multiplex” (2024)", "note": "Values joined by “and” are separate entries in the source; they are usually repeats but may differ in a detail not shown here. Equal values may be shown once."}
{"tested_on": "HEK-293T", "experiment": "(§1) Multiplex assay against HEK293T", "format": "toxicity, cell-based", "details": "human, 12 h, 1 µM, compound concentration 1 uM", "method_in_brief": "(§2)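 Per cents of healthy-nucleus cells form the tubulin, mitochondrial-mass and membrane-permeability phenotype values. Live cells were stained at seeding with Hoechst33342, BioTracker Green Microtubule Cytoskeleton Dye, MitoTracker Red and Annexin V Alexa Fluor 680. After compound addition they were imaged on a CQ1 microscope at 37°C and 5% CO2, and CellPathfinder machine-learning gating split them into Hoechst high-intensity objects or normal cells, normal cells into healthy, pyknosed or fragmented nuclei, and pyknosed cells into mitotic or apoptotic.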", "units": {"Population Hoechst High Intensity Objects (%)": "%", "Population Normal (%)": "%"}}
{"smiles": "c1ccc2nc(N3CCNCC3)ccc2c1", "note": "[QUIPAZINE]", "Population Apoptotic (%)": "6.35% and 5.69%", "Population Fragmented Nuclei (%)": "1.8% and 5.66%", "Population Healthy Nuclei (%)": "49.61% and 16.98%", "Population Hoechst High Intensity Objects (%)": 0, "Population Membrane Permeable-Phenotype (%)": "0.52% and 0%", "Population Mitochondria Different-Phenotype (%)": "33.16% and 11.11%", "Population Mitotic Cells (%)": "93.65% and 94.31%", "Population Normal (%)": 100, "Population Pyknosed Nuclei (%)": "48.59% and 77.36%", "Total Cell Count": "389 and 159"}
{"smiles": "C=C(C)[C@H]1CN[C@H](C(=O)O)[C@H]1CC(=O)O", "note": "[KAINIC ACID]", "Population Apoptotic (%)": "11.5% and 6.48%", "Population Fragmented Nuclei (%)": "2.06% and 6.54%", "Population Healthy Nuclei (%)": "64.6% and 22.88%", "Population Hoechst High Intensity Objects (%)": 0, "Population Membrane Permeable-Phenotype (%)": "0.91% and 0%", "Population Mitochondria Different-Phenotype (%)": "37.44% and 14.29%", "Population Mitotic Cells (%)": "88.5% and 93.52%", "Population Normal (%)": 100, "Population Pyknosed Nuclei (%)": "33.33% and 70.59%", "Total Cell Count": "339 and 153"}
{"tested_on": "HEK-293T", "experiment": "as §1", "format": "toxicity, cell-based", "details": "human, 12 h, 10 µM, compound concentration 10 uM", "method_in_brief": "as §2"}
{"smiles": "c1ccc2nc(N3CCNCC3)ccc2c1", "note": "[QUIPAZINE]", "Population Apoptotic (%)": "10.22% and 12.62%", "Population Fragmented Nuclei (%)": "1.36% and 2.36%", "Population Hoechst High Intensity Objects (%)": "0.68% and 0%", "Population Membrane Permeable-Phenotype (%)": "0.65% and 4.76%", "Population Mitochondria Different-Phenotype (%)": "23.53% and 19.05%", "Population Mitotic Cells (%)": "89.78% and 87.38%", "Population Normal (%)": "99.32% and 100%", "Population Pyknosed Nuclei (%)": "46.6% and 81.1%", "Total Cell Count": "296 and 127"}
{"smiles": "C=C(C)[C@H]1CN[C@H](C(=O)O)[C@H]1CC(=O)O", "note": "[KAINIC ACID]", "Population Apoptotic (%)": "12.5% and 13.33%", "Population Fragmented Nuclei (%)": "12.27% and 2.55%", "Population Hoechst High Intensity Objects (%)": "0.26% and 0%", "Population Membrane Permeable-Phenotype (%)": "0%", "Population Mitochondria Different-Phenotype (%)": "22.58% and 24.24%", "Population Mitotic Cells (%)": "87.5% and 86.67%", "Population Normal (%)": "99.74% and 100%", "Total Cell Count": "384 and 157"}
{"tested_on": "HEK-293T", "experiment": "as §1", "format": "toxicity, cell-based", "details": "human, 24 h, 1 µM, compound concentration 1 uM", "method_in_brief": "as §2", "units": {"Population Hoechst High Intensity Objects (%)": "%", "Population Normal (%)": "%"}}
{"smiles": "c1ccc2nc(N3CCNCC3)ccc2c1", "note": "[QUIPAZINE]", "Population Apoptotic (%)": "10.39% and 10%", "Population Fragmented Nuclei (%)": "1.31% and 1.74%", "Population Healthy Nuclei (%)": "73.44% and 34.3%", "Population Hoechst High Intensity Objects (%)": 0, "Population Membrane Permeable-Phenotype (%)": "2.9% and 0%", "Population Mitochondria Different-Phenotype (%)": "14.29% and 11.86%", "Population Mitotic Cells (%)": "89.61% and 90%", "Population Normal (%)": 100, "Population Pyknosed Nuclei (%)": "25.25% and 63.95%", "Population Tubulin-Different-Phenotype (%)": "16.29% and 6.78%"}
{"smiles": "C=C(C)[C@H]1CN[C@H](C(=O)O)[C@H]1CC(=O)O", "note": "[KAINIC ACID]", "Population Apoptotic (%)": "14% and 18.07%", "Population Fragmented Nuclei (%)": "2.44% and 4.97%", "Population Healthy Nuclei (%)": "77.19% and 43.48%", "Population Hoechst High Intensity Objects (%)": 0, "Population Membrane Permeable-Phenotype (%)": "0.79% and 1.43%", "Population Mitochondria Different-Phenotype (%)": "12.14% and 7.14%", "Population Mitotic Cells (%)": "86% and 81.93%", "Population Normal (%)": 100, "Population Pyknosed Nuclei (%)": "20.37% and 51.55%", "Population Tubulin-Different-Phenotype (%)": "8.97% and 5.71%"}
{"tested_on": "HEK-293T", "experiment": "as §1", "format": "toxicity, cell-based", "details": "human, 24 h, 10 µM, compound concentration 10 uM", "method_in_brief": "as §2"}
{"smiles": "c1ccc2nc(N3CCNCC3)ccc2c1", "note": "[QUIPAZINE]", "Population Apoptotic (%)": "18.49% and 17.05%", "Population Fragmented Nuclei (%)": "1.63% and 1.53%", "Population Healthy Nuclei (%)": "74.08% and 31.3%", "Population Hoechst High Intensity Objects (%)": "0.41% and 0%", "Population Membrane Permeable-Phenotype (%)": "1.1% and 0%", "Population Mitochondria Different-Phenotype (%)": "15.98% and 14.63%", "Population Mitotic Cells (%)": "81.51% and 82.95%", "Population Normal (%)": "99.59% and 100%", "Population Pyknosed Nuclei (%)": "24.29% and 67.18%", "Population Tubulin-Different-Phenotype (%)": "15.98% and 9.76%"}
{"smiles": "C=C(C)[C@H]1CN[C@H](C(=O)O)[C@H]1CC(=O)O", "note": "[KAINIC ACID]", "Population Apoptotic (%)": "9.33% and 14.16%", "Population Fragmented Nuclei (%)": "9.95% and 0%", "Population Healthy Nuclei (%)": "77.19% and 40.84%", "Population Hoechst High Intensity Objects (%)": "0%", "Population Membrane Permeable-Phenotype (%)": "0.22% and 0%", "Population Mitochondria Different-Phenotype (%)": "11.33% and 7.69%", "Population Mitotic Cells (%)": "90.67% and 85.84%", "Population Normal (%)": "100%", "Population Tubulin-Different-Phenotype (%)": "4.89% and 1.28%"}
{"tested_on": "HEK-293T", "experiment": "as §1", "format": "toxicity, cell-based", "details": "human, 48 h, 1 µM, compound concentration 1 uM", "method_in_brief": "as §2"}
{"smiles": "c1ccc2nc(N3CCNCC3)ccc2c1", "note": "[QUIPAZINE]", "Population Fragmented Nuclei (%)": "2.36% and 0.5%", "Population Healthy Nuclei (%)": "83.55% and 65%", "Population Hoechst High Intensity Objects (%)": "0.15% and 0%", "Population Membrane Permeable-Phenotype (%)": "6.88% and 1.54%", "Population Mitochondria Different-Phenotype (%)": "14.83% and 16.15%", "Population Mitotic Cells (%)": "95.81% and 81.16%", "Population Normal (%)": "99.85% and 100%", "Population Pyknosed Nuclei (%)": "14.09% and 34.5%"}
{"smiles": "C=C(C)[C@H]1CN[C@H](C(=O)O)[C@H]1CC(=O)O", "note": "[KAINIC ACID]", "Population Apoptotic (%)": "7.41% and 12.12%", "Population Fragmented Nuclei (%)": "6.01% and 2.75%", "Population Healthy Nuclei (%)": "85.97% and 71.37%", "Population Hoechst High Intensity Objects (%)": "0.07% and 0%", "Population Membrane Permeable-Phenotype (%)": "5.09% and 4.4%", "Population Mitochondria Different-Phenotype (%)": "10.62% and 17.03%", "Population Mitotic Cells (%)": "92.59% and 87.88%", "Population Normal (%)": "99.93% and 100%"}
{"tested_on": "HEK-293T", "experiment": "as §1", "format": "toxicity, cell-based", "details": "human, 48 h, 10 µM, compound concentration 10 uM", "method_in_brief": "as §2"}
{"smiles": "c1ccc2nc(N3CCNCC3)ccc2c1", "note": "[QUIPAZINE]", "Population Apoptotic (%)": "13.64% and 6.25%", "Population Fragmented Nuclei (%)": "3.18% and 1.42%", "Population Healthy Nuclei (%)": "86.82% and 64.54%", "Population Hoechst High Intensity Objects (%)": "0%", "Population Membrane Permeable-Phenotype (%)": "5.34% and 3.3%", "Population Mitochondria Different-Phenotype (%)": "17.59% and 12.09%", "Population Mitotic Cells (%)": "86.36% and 93.75%", "Population Normal (%)": "100%"}
{"smiles": "C=C(C)[C@H]1CN[C@H](C(=O)O)[C@H]1CC(=O)O", "note": "[KAINIC ACID]", "Population Apoptotic (%)": "13.71% and 22.5%", "Population Fragmented Nuclei (%)": "7.14% and 1.13%", "Population Healthy Nuclei (%)": "83.02% and 68.8%", "Population Hoechst High Intensity Objects (%)": "0% and 0.75%", "Population Membrane Permeable-Phenotype (%)": "4.88% and 2.19%", "Population Mitochondria Different-Phenotype (%)": "10.71% and 14.75%", "Population Mitotic Cells (%)": "86.29% and 77.5%", "Population Normal (%)": "100% and 99.25%"}
